Converted amounts (≈) assume the structure as drawn. Numbered stars: 1 amine (or outer) side, 2 acyl side, 3 side chain; on linkers, the order of the positions; unused ones are H or OH. Bridge positions count the residues as written; N and C are the ends. Square brackets hold non-standard residues; d marks the D form. Peptide text beside a SMILES is read from it. * marks the point of attachment. hTyr(3S-OH,4S-OH,3'-OSO3H) = N[C@H](C(=O)O)[C@H](O)[C@@H](O)c1ccc(O)c(OS(=O)(=O)O)c1; Orn(4R-OH,5R-OH) = O=C([C@H](C[C@@H](O)[C@@H](O)N[*:3])N[*:1])[*:2]; Pro(3S-OH,4S-Me) = C[C@H]1CN[C@H](C(=O)O)[C@H]1O; X1 = CCCCCOc1ccc(-c2cc(-c3ccc(C(=O)*)cc3)no2)cc1; Gln(3R-OH) = NC(=O)C[C@@H](O)[C@H](N)C(=O)O; Hyp = O=C(O)[C@@H]1C[C@@H](O)CN1
Assays:
Aspergillus lentulus [1] = experiment: Antimicrobial activity against Aspergillus lentulus isolate CNM-CM-1290 obtained from sputum of patient after 48 hrs by broth microdilution method; assay type: functional; settings: isolate CNM-CM-1290, 48 h
Outline: (§1)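 CLSI M38-A broth microdilution with modifications: RPMI 1640 with L-glutamine, 2% glucose, buffered to pH 7 with 0.165 M MOPS. Inoculum of 1 × 10^5 to 5 × 10^5 CFU/ml from 3- to 5-day-old cultures. Incubated 35°C, 48 h, humid. Visual reading with a mirror. MIC is complete growth inhibition; echinocandin MEC is hyphal morphological alteration. Azoles 8 to 0.015 μg/ml; others 16 to 0.03 μg/ml.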

Aspergillus lentulus [2] = experiment: Antimicrobial activity against Aspergillus lentulus isolate CNM-CM-3134 obtained from sputum of patient after 48 hrs by broth microdilution method; assay type: functional; settings: isolate CNM-CM-3134, 48 h; outline: as §1
Aspergillus lentulus [3] = experiment: Antimicrobial activity against Aspergillus lentulus isolate CNM-CM-4420 obtained from nail of patient after 48 hrs by broth microdilution method; assay type: functional; settings: isolate CNM-CM-4420, 48 h; outline: as §1
Aspergillus viridinutans [4] = experiment: Antimicrobial activity against Aspergillus viridinutans isolate CNM-CM-4518 obtained from nail of patient after 48 hrs by broth microdilution method; assay type: functional; settings: isolate CNM-CM-4518, 48 h; outline: as §1
Neosartorya hiratsukae [5] = experiment: Antimicrobial activity against Neosartorya hiratsukae isolate CNM-CM-3305 obtained from skin of patient after 48 hrs by broth microdilution method; assay type: functional; settings: Aspergillus hiratsukae, isolate CNM-CM-3305, 48 h; outline: as §1
Aspergillus lentulus [6] = experiment: Antimicrobial activity against Aspergillus lentulus isolate CNM-CM-4426 obtained from sputum of patient after 48 hrs by broth microdilution method; assay type: functional; settings: isolate CNM-CM-4426, 48 h; outline: as §1
Aspergillus lentulus [7] = experiment: Antimicrobial activity against Aspergillus lentulus isolate CNM-CM-3583 obtained from sputum of patient after 48 hrs by broth microdilution method; assay type: functional; settings: isolate CNM-CM-3583, 48 h; outline: as §1
Aspergillus lentulus [8] = experiment: Antimicrobial activity against Aspergillus lentulus isolate CNM-CM-3599 obtained from sputum of patient after 48 hrs by broth microdilution method; assay type: functional; settings: isolate CNM-CM-3599, 48 h; outline: as §1
Aspergillus lentulus [9] = experiment: Antimicrobial activity against Aspergillus lentulus isolate CNM-CM-4428 obtained from skin of patient after 48 hrs by broth microdilution method; assay type: functional; settings: isolate CNM-CM-4428, 48 h; outline: as §1
Aspergillus fumigatus = experiment: Antimicrobial activity against Aspergillus fumigatus ATCC 2004305 after 48 hrs by broth microdilution method; assay type: functional; settings: ATCC 2004305, 48 h
Aspergillus viridinutans [10] = experiment: Antimicrobial activity against Aspergillus viridinutans isolate CNM-CM-3147 obtained from oropharyngeal exudate of patient after 48 hrs by broth microdilution method; assay type: functional; settings: isolate CNM-CM-3147, 48 h; outline: as §1
Aspergillus lentulus [11] = experiment: Antimicrobial activity against Aspergillus lentulus isolate CNM-CM-3364 obtained from bronchoalveolar lavage fluid of patient after 48 hrs by broth microdilution method; assay type: functional; settings: isolate CNM-CM-3364, Lung; outline: as §1
[12] = system: Aspergillus fumisynnematus; experiment: Antimicrobial activity against Aspergillus fumisynnematus isolate CNM-CM-4063 obtained from bronchoalveolar aspirate of patient after 48 hrs by broth microdilution method; assay type: functional; settings: isolate CNM-CM-4063, Lung; outline: as §1
[13] = system: Neosartorya pseudofischeri; experiment: Antimicrobial activity against Neosartorya pseudofischeri isolate CNM-CM-3769 obtained from sputum of patient after 48 hrs by broth microdilution method; assay type: functional; settings: Aspergillus thermomutatus
Outline: (§2)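 CLSI M38-A broth microdilution with modifications: RPMI 1640 with L-glutamine, MOPS-buffered to pH 7, plus 2% glucose. Inoculum 1 × 10^5 to 5 × 10^5 CFU/ml from 3–5-day cultures. Incubated at 35°C for 48 h, humid. Read visually with a mirror. MIC = complete growth inhibition; echinocandin MEC = altered hyphal morphology. QC strain A. fumigatus ATCC 2004305.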

Aspergillus lentulus [14] = experiment: Antimicrobial activity against Aspergillus lentulus isolate CNM-CM-3537 obtained from sputum of patient after 48 hrs by broth microdilution method; assay type: functional; settings: isolate CNM-CM-3537, 48 h; outline: as §1
Aspergillus lentulus [15] = experiment: Antimicrobial activity against Aspergillus lentulus isolate CNM-CM-3538 obtained from sputum of patient after 48 hrs by broth microdilution method; assay type: functional; settings: isolate CNM-CM-3538, 48 h; outline: as §1
Aspergillus lentulus [16] = experiment: Antimicrobial activity against Aspergillus lentulus isolate CNM-CM-4330 obtained from sputum of patient after 48 hrs by broth microdilution method; assay type: functional; settings: isolate CNM-CM-4330, 48 h; outline: as §1
[17] = system: Aspergillus fumigatiaffinis; experiment: Antimicrobial activity against Aspergillus fumigatiaffinis isolate CNM-CM-2280 obtained from sputum of patient after 48 hrs by broth microdilution method; settings: isolate CNM-CM-2280, 48 h
Neosartorya hiratsukae [18] = experiment: Antimicrobial activity against Neosartorya hiratsukae isolate CNM-CM-3740 obtained from oropharyngeal exudate of patient after 48 hrs by broth microdilution method; assay type: functional; settings: Aspergillus hiratsukae, isolate CNM-CM-3740, 48 h; outline: as §1
Neosartorya hiratsukae [19] = experiment: Antimicrobial activity against Neosartorya hiratsukae isolate CNM-CM-3303 obtained from skin of patient after 48 hrs by broth microdilution method; assay type: functional; settings: Aspergillus hiratsukae, isolate CNM-CM-3303, 48 h; outline: as §1
Aspergillus lentulus [20] = experiment: Antimicrobial activity against Aspergillus lentulus isolate CNM-CM-4370 obtained from sputum of patient after 48 hrs by broth microdilution method; assay type: functional; settings: isolate CNM-CM-4370, 48 h; outline: as §1
[21] = system: Neosartorya pseudofischeri; experiment: Antimicrobial activity against Neosartorya pseudofischeri isolate CNM-CM-4060 obtained from sputum of patient after 48 hrs by broth microdilution method; assay type: functional; settings: Aspergillus thermomutatus; outline: as §2
Aspergillus lentulus [22] = experiment: Antimicrobial activity against Aspergillus lentulus isolate CNM-CM-4387 obtained from sputum of patient after 48 hrs by broth microdilution method; assay type: functional; settings: isolate CNM-CM-4387, 48 h; outline: as §1
Aspergillus lentulus [23] = experiment: Antimicrobial activity against Aspergillus lentulus isolate CNM-CM-4415 obtained from sputum of patient after 48 hrs by broth microdilution method; assay type: functional; settings: isolate CNM-CM-4415, 48 h; outline: as §1
Neosartorya hiratsukae [24] = experiment: Antimicrobial activity against Neosartorya hiratsukae isolate CNM-CM-4328 obtained from cornea of patient after 48 hrs by broth microdilution method; assay type: functional; settings: Aspergillus hiratsukae, isolate CNM-CM-4328, Cornea; outline: as §1
[25] = system: Neosartorya pseudofischeri; experiment: Antimicrobial activity against Neosartorya pseudofischeri isolate CNM-CM-2270 obtained from sputum of patient after 48 hrs by broth microdilution method; assay type: functional; settings: Aspergillus thermomutatus, isolate CNM-CM-2270, 48 h; outline: as §2
[26] = system: Neosartorya pseudofischeri; experiment: Antimicrobial activity against Neosartorya pseudofischeri isolate CNM-CM-3914 obtained from nail of patient after 48 hrs by broth microdilution method; assay type: functional; settings: Aspergillus thermomutatus, isolate CNM-CM-3914, 48 h; outline: as §2
[27] = system: Aspergillus fumigatiaffinis; experiment: Antimicrobial activity against Aspergillus fumigatiaffinis isolate CNM-CM-3227 obtained from bronchoalveolar lavage fluid of patient after 48 hrs by broth microdilution method; settings: isolate CNM-CM-3227, Lung
Neosartorya hiratsukae [28] = experiment: Antimicrobial activity against Neosartorya hiratsukae isolate CNM-CM-3764 obtained from oropharyngeal exudate of patient after 48 hrs by broth microdilution method; assay type: functional; settings: Aspergillus hiratsukae, isolate CNM-CM-3764, 48 h; outline: as §1

## CCCCCOc1ccc(-c2cc(-c3ccc(C(=O)N[C@H]4C[C@@H](O)[C@@H](O)NC(=O)[C@@H]5[C@@H](O)[C@@H](C)CN5C(=O)[C@H]([C@H](O)CC(N)=O)NC(=O)[C@H]([C@H](O)[C@@H](O)c5ccc(O)c(OS(=O)(=O)O)c5)NC(=O)[C@@H]5C[C@@H](O)CN5C(=O)[C@H]([C@@H](C)O)NC4=O)cc3)no2)cc1 [MICAFUNGIN] (X1-[Orn(4R-OH,5R-OH)]T[Hyp][hTyr(3S-OH,4S-OH,3'-OSO3H)][Gln(3R-OH)][Pro(3S-OH,4S-Me)]; lactam 1-C)
Aspergillus lentulus [1]; read-out: MEC
  minimal effective concentration: 0.05 µg/mL
Aspergillus lentulus [2]; read-out: MEC
  minimal effective concentration: 0.07 µg/mL
Aspergillus lentulus [3]; read-out: MEC
  minimal effective concentration: 0.03 µg/mL
Aspergillus viridinutans [4]; read-out: MEC
  minimal effective concentration: 0.03 µg/mL
Neosartorya hiratsukae [5]; read-out: MEC
  minimal effective concentration: 0.14 µg/mL
Aspergillus lentulus [6]; read-out: MEC
  minimal effective concentration: 0.03 µg/mL
Aspergillus lentulus [7]; read-out: MEC
  minimal effective concentration: 0.03 µg/mL
Aspergillus lentulus [8]; read-out: MEC
  minimal effective concentration: 0.03 µg/mL
Aspergillus lentulus [9]; read-out: MEC
  minimal effective concentration: 0.03 µg/mL
Aspergillus fumigatus; read-out: MEC
  minimal effective concentration: 0.03 µg/mL
Aspergillus viridinutans [10]; read-out: MEC
  minimal effective concentration: 0.2 µg/mL
Aspergillus lentulus [11]; read-out: MEC
  minimal effective concentration: 0.03 µg/mL
[12]; read-out: MEC
  minimal effective concentration: 0.03 µg/mL
[13]; read-out: MEC
  minimal effective concentration: 0.06 µg/mL
Aspergillus lentulus [14]; read-out: MEC
  minimal effective concentration: 0.04 µg/mL
Aspergillus lentulus [15]; read-out: MEC
  minimal effective concentration: 0.1 µg/mL
Aspergillus lentulus [16]; read-out: MEC
  minimal effective concentration: 0.03 µg/mL
[17]; read-out: MEC
  minimal effective concentration: 0.04 µg/mL
Neosartorya hiratsukae [18]; read-out: MEC
  minimal effective concentration: 0.03 µg/mL
Neosartorya hiratsukae [19]; read-out: MEC
  minimal effective concentration: 0.03 µg/mL
Aspergillus lentulus [20]; read-out: MEC
  minimal effective concentration: 0.03 µg/mL
[21]; read-out: MEC
  minimal effective concentration: 0.03 µg/mL
Aspergillus lentulus [22]; read-out: MEC
  minimal effective concentration: 0.03 µg/mL
Aspergillus lentulus [23]; read-out: MEC
  minimal effective concentration: 0.03 µg/mL
Neosartorya hiratsukae [24]; read-out: MEC
  minimal effective concentration: 0.03 µg/mL
[25]; read-out: MEC
  minimal effective concentration: 0.26 µg/mL
[26]; read-out: MEC
  minimal effective concentration: 0.03 µg/mL
[27]; read-out: MEC
  minimal effective concentration: 0.08 µg/mL
Neosartorya hiratsukae [28]; read-out: MEC
  minimal effective concentration: 0.04 µg/mL

## CN(C/C=C/C#CC(C)(C)C)Cc1cccc2ccccc12 [TERBINAFINE]
Aspergillus lentulus [1]
  MIC: 1.33 µg/mL (≈ 4.56 µM)
Aspergillus lentulus [2]
  MIC: 1.75 µg/mL (≈ 6 µM)
Aspergillus lentulus [3]
  MIC: 1 µg/mL (≈ 3.43 µM)
Aspergillus viridinutans [4]
  MIC: 0.75 µg/mL (≈ 2.57 µM)
Neosartorya hiratsukae [5]
  MIC: 0.06 µg/mL (≈ 0.206 µM)
Aspergillus lentulus [6]
  MIC: 0.83 µg/mL (≈ 2.85 µM)
Aspergillus lentulus [7]
  MIC: 1.25 µg/mL (≈ 4.29 µM)
Aspergillus lentulus [8]
  MIC: 1 µg/mL (≈ 3.43 µM)
Aspergillus lentulus [9]
  MIC: 0.66 µg/mL (≈ 2.26 µM)
Aspergillus fumigatus
  MIC: 2 µg/mL (≈ 6.86 µM)
Aspergillus viridinutans [10]
  MIC: 1.2 µg/mL (≈ 4.12 µM)
Aspergillus lentulus [11]
  MIC: 0.5 µg/mL (≈ 1.72 µM)
[12]
  MIC: 1.66 µg/mL (≈ 5.7 µM)
[13]
  MIC: 1.33 µg/mL (≈ 4.56 µM)
Aspergillus lentulus [14]
  MIC: 1 µg/mL (≈ 3.43 µM)
Aspergillus lentulus [15]
  MIC: 1 µg/mL (≈ 3.43 µM)
Aspergillus lentulus [16]
  MIC: 0.5 µg/mL (≈ 1.72 µM)
[17]
  MIC: 1.66 µg/mL (≈ 5.7 µM)
Neosartorya hiratsukae [18]
  MIC: 0.2 µg/mL (≈ 0.686 µM)
Neosartorya hiratsukae [19]
  MIC: 0.09 µg/mL (≈ 0.309 µM)
Aspergillus lentulus [20]
  MIC: 0.5 µg/mL (≈ 1.72 µM)
[21]
  MIC: 0.5 µg/mL (≈ 1.72 µM)
Aspergillus lentulus [22]
  MIC: 0.5 µg/mL (≈ 1.72 µM)
Aspergillus lentulus [23]
  MIC: 0.5 µg/mL (≈ 1.72 µM)
Neosartorya hiratsukae [24]
  MIC: 0.09 µg/mL (≈ 0.309 µM)
[25]
  MIC: 1 µg/mL (≈ 3.43 µM)
[26]
  MIC: 0.5 µg/mL (≈ 1.72 µM)
[27]
  MIC: 1.4 µg/mL (≈ 4.8 µM)
Neosartorya hiratsukae [28]
  MIC: 0.25 µg/mL (≈ 0.858 µM)
